High-throughput results as filed in PubChem BioAssay.
Shown are actives, neighbours in structure and some others; about 3.5% of the full set was active somewhere.
MrgX1 PAM = positive allosteric modulators of MrgX1, primary screen, HEK293 cells, Fluo-4 calcium flux. AID 588675, 2011. 310,000 compounds, 0.63% hits. FDSS; active compounds read high. B-score at 10 µM. Mas-related G-protein coupled receptor member X1 (Homo sapiens), Q96LB2;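 active = plate-corrected calcium response at least 3 library SD above typical, normal starting fluorescence, not activating the receptor alone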;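 note: compound read alongside a low EC10 to EC30 dose of BAM8-22 agonist; peak minus trough fluorescence over baseline measured at the second addition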
Target sequence (Q96LB2 whole entry, looked up): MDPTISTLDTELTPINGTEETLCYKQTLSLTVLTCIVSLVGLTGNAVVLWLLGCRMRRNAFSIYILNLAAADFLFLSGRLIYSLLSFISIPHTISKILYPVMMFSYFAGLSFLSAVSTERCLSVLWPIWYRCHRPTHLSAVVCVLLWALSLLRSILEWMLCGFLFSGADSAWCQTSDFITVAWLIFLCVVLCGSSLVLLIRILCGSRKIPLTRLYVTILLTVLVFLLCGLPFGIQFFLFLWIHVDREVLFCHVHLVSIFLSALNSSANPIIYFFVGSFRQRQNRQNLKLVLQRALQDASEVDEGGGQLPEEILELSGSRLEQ
MrgX1 agonist = agonists of human MrgX1 receptor, primary screen, HEK293 cells, Fluo-4 calcium flux; AID 588627, 2011; Fluo-4 calcium fluorescence, agonist mode; active compounds read high; B-score at 10 µM; Mas-related G-protein coupled receptor member X1 (Homo sapiens), Q96LB2; 310,000 compounds, 0.44% hits;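 active = calcium response B-score plate-corrected fluorescence ratio at least 3 library SD, with starting fluorescence B-score inside 5 SD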
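Test system: Stable human MrgX1 HEK293 cell line | Schedule: Overnight plating before 1 h dye loading | Read-out basis: Baseline-normalised fluorescence change ratio, B-scored | Detection: Kinetic calcium dye fluorescence, Fluo-4 NW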
RGS4 inh = RGS4 inhibitors, primary screen, cell-based, HEK293 M3R inducible RGS4, calcium flux. Regulator of G-protein signaling 4 (Homo sapiens), P49798. Fluo-4 calcium flux; active compounds read high; triggered by carbachol at its EC20. B-score at 10 µM. 310,000 compounds, 0.45% hits;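 active = B-score, a plate-corrected calcium signal, over three deviations above library mean, with baseline fluorescence within five deviations of library mean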;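 note: RGS4 expression induced by doxycycline in cells with stable M3 receptor; B-score is computed from the integrated fluorescence ratio over baseline after carbachol; higher B-score means a larger calcium signal and so more RGS4 inhibition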
Target sequence (P49798 whole entry, looked up): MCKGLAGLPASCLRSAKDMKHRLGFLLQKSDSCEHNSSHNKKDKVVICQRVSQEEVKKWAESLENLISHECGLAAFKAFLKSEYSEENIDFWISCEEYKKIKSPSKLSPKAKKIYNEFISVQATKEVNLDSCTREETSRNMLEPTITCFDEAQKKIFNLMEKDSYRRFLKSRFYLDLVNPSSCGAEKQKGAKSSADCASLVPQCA
MrgX1 antagonist = antagonists of human MrgX1 receptor, primary screen, HEK293 cells, Fluo-4 calcium flux; BAM8-22 antagonism; active compounds read low; 310,000 compounds, 1.3% hits; AID 588676, 2011; B-score at 10 µM;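 active = calcium-response B-score plate-corrected more than 3 library SD below zero, starting fluorescence within 5 deviations, no agonist response on first addition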;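 note: peak minus trough fluorescence over baseline after final BAM8-22 challenge near maximal dose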
RGS4 pot = RGS4 potentiators or activators, primary screen, cell-based, HEK293 M3R inducible RGS4, calcium flux. B-score at 10 µM. 310,000 compounds, 0.92% hits. AID 463111, 2010. carbachol calcium flux Fluo4; active compounds read low;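 active = B-score of the integrated calcium signal more than 4 SD below the library mean, with starting fluorescence not abnormally high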;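 note: negative B-score means reduced calcium response which marks RGS4 activation or potentiation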
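Assay system: Inducible-RGS4 HEK293 cells carrying M3 receptor | Schedule: Compound preincubation 20 min at room temperature before agonist | Signal: Kinetic calcium fluorescence imaging with Fluo4-AM dye, 2 µM | Read-out basis: B score from integrated fluorescence ratio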
RGS4 inh valid = enhanced carbachol calcium response, M3R/RGS4 cells, RGS4 inhibitor project, cell-based, validation screen, HEK293 M3R/RGS4, calcium flux; shares compounds with RGS4 inh; carbachol calcium Fluo-4 fluorescence; carbachol added at its EC20; 0 = buffer wells, 100 = carbachol control; calcium response, % at 10 µM; 1,700 compounds, 65% hits; AID 492999, 2010;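 active = duplicate-averaged calcium response above the buffer-only control mean plus 5 SD of those controls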;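 note: integrated fluorescence ratio F max minus min over baseline F0; higher response in RGS4-induced cells means RGS4 inhibition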
M3R Ca ctr = carbachol calcium response in non-induced M3R cells, confirmation, counter-screen for RGS4 inhibitor project, cell-based, HEK293 M3R; shares compounds with RGS4 inh; carbachol calcium Fluo-4; submaximal (EC20) carbachol stimulus; buffer wells 0%, carbachol control wells 100%; activity (percent), % at 10 µM; 1,900 compounds, 20% hits; call rule not given here;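 note: RGS4 induction absent so cells express M3R without RGS4; higher means more calcium signal and flags a non-specific hit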
RGS4 inh ctr2 = signal in non-induced cells without carbachol, RGS4 inhibitor counter-screen | calcium response (agonist-mode artifact), % at 10 µM | shares compounds with RGS4 inh | 1,900 compounds, 22% hits | AID 493001 | HEK293 M3R/RGS4 non-induced, Fluo-4 calcium, no carbachol; normalised: buffer wells 0%, carbachol wells 100%;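 active = duplicate-averaged calcium rise in uninduced cells above buffer wells' mean plus 5 SD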
Hits are given with their value; - = inactive; . = not tested or not shown.

SMILES	MrgX1 PAM	MrgX1 agonist	RGS4 inh	MrgX1 antagonist	RGS4 pot	RGS4 inh valid	M3R Ca ctr	RGS4 inh ctr2
COC(=O)c1cc(C)nc2c1C(=O)C(=O)C=C2N1CCOCC1	-	-	21	-	-	34%	-	-
CC(C)(C)NC(=O)C(c1ccc(O)cc1)N(C(=O)CCC(=O)Nc1ccccn1)c1ccc(F)cc1 (configuration not stated)	-	-	-	-	-	.	.	.
Cc1cccc(CC(=O)NCCS(=O)(=O)N2CCN(c3cccc(Cl)c3)CC2)c1	-	-	-	-	-	.	.	.
Cc1cc(NS(=O)(=O)c2ccc(Nc3nc(-c4ccc(C)c(C)c4)cs3)cc2)no1	-	-	-	-	-	-	33.5%	-
O=C(NCc1ccc(F)cc1)c1ccc(S(=O)(=O)Nc2cccc(C(F)(F)F)c2)cc1	-	-	5.25	-	-	15.5%	-	18.5%
CCCC(C(=O)Nc1ccc(S(=O)(=O)N2CCCC2)cc1)c1ccccc1 (configuration not stated)	-	-	-	-	-	.	.	.
COc1ccc(-n2c(O)c(/C=C3\C=Nc4ccccc43)c(=O)[nH]c2=O)cc1	.	.	-	.	-	.	.	.
O=C1Nc2ccc(Br)cc2/C1=C/C(=O)c1ccc2c(c1)OCO2	-	-	6.13	-5.03	-	-	41.0%	-
COCCNC(=O)c1onc(CSc2ccccc2)c1C(=O)NCCOC	-	-	-	-	-	.	.	.
NC1=NC(=Nc2ccc(Cl)cc2)c2ccccc21	-	-	8	-	-	8.0%	-	-
Cc1ccc2[nH]c(=O)c(C(c3nnnn3C(C)(C)C)N(Cc3ccco3)CC3CCCO3)cc2c1 (configuration not stated)	-	-	-	-	-	-	-	-
Cn1ncc(S(=O)(=O)Cc2ccccc2)c(Cl)c1=O	-	-	26	-	-	42%	-	-
Cc1ccc(-c2cc(-c3ccc(C)o3)nc(N)c2C#N)cc1	-	-	7.05	-	-	-	-	-
FC(F)(F)c1ccc(N=Cc2sc(N3CCOCC3)nc2-c2ccccc2)cc1	-	-	5.55	-	-	5.5%	-	-
CCN(CC(=O)Nc1c(F)cccc1F)C(=O)c1cc([N+](=O)[O-])ccc1N1CCCCC1	-	-	-	-	-	.	.	.
COc1ccc(/C=C2\C(=O)ON=C2c2ccccc2)cc1OC	-	-	-	-	-	.	-	8.5%
Cn1c(=O)c(C(=O)CN2CC(=O)Nc3ccccc32)c(N)n(Cc2ccccc2)c1=O	-	-	-	-	-	.	.	.
Cc1ccc(C(=O)C2C(c3ccc(-c4ccccc4[N+](=O)[O-])o3)NC(=O)NC2(O)C(F)(F)F)cc1 (configuration not stated)	-	-	-	-	-	.	-	-
O=C(NNC(=O)C1CCCCC1)c1cnccn1	-	-	-	-	-	.	.	.
COC(=O)c1ccc(-n2ccnc2)cc1	-	-	-	-	-	.	.	.
COc1cccc(OC)c1/C=C/C(=O)NC1CCCCC1	-	-	-	-	-	.	.	.
CCOCCn1ccc2c(OCC(=O)NCc3ccccc3)cccc2c1=O	-	-	-	-	-	.	.	.
Cc1ccc(CNC(=O)c2cn(C3CCCCC3)c(=O)c3c2c2ccccc2n3C)o1	-	-	6.1	-	-	13%	-	-
Cc1nc2ccc(NC(=O)CCC3CCCC3)cc2s1	-	-	-	-	-	.	.	.
COc1ccc(-c2sc3ccccc3c2C#CCCO)cc1	-	-	4.9	-	-	9.0%	-	-
SMILES	MrgX1 PAM	MrgX1 agonist	RGS4 inh	MrgX1 antagonist	RGS4 pot	RGS4 inh valid	M3R Ca ctr	RGS4 inh ctr2
Cc1ccc(Cn2cccc2/C=C2/C(=N)N3C=CSC3=NC2=O)cc1	-	-	-	-	-	-	-	-
CCn1c(SCC(=O)c2ccc(Br)cc2)nnc1C(C)NC(=O)Cc1ccc(OC)cc1 (configuration not stated)	-	-	-	-	-	.	.	.
Cc1cc(C)cc(-n2c3nc4ccccc4nc3c3c(=O)n(Cc4ccco4)cnc32)c1	-	-	5.9	-	-	12%	-	15%
O=C(O)c1cc([N+](=O)[O-])ccc1N1CCCCC1	-	-	-	-	-	.	.	.
S=C(Nc1ccc(Cl)cc1)NC1CC2CCC(C1)N2Cc1ccccc1 (configuration not stated)	-	-	-	-	-	.	.	.
CCOc1cccc(-c2c(C(=O)N/N=C/c3cccnc3)nnn2-c2nonc2N)c1	-	-	-	-	-	-	-	-
CN1CCCN(C(=O)c2c(F)cccc2Cl)CC1	-	-	-	-	-	.	.	.
O=C(/C=C/c1cccc([N+](=O)[O-])c1)n1cnc2ccccc21	.	.	7.9	.	-	19%	-	-
Cc1ccc2nc(NC(=O)CSc3nncc(=O)n3N)sc2c1	-	-	-	-	-	.	.	.
COc1ccc(COc2ccccc2C(=O)NCc2ccccc2)cc1F	-	-	-	-	-	.	.	.
COc1cccc(N2CCN(C3CC(=O)N(c4ccc(F)c(Cl)c4)C3=O)CC2)c1 (configuration not stated)	-	-	-	-	-	.	.	.
O=C(CN1C(=O)S/C(=C\C=C\c2ccccc2)C1=O)N1CCCCC1	-	-	-	-	-	.	-	-
COc1ccc(Nc2nc(-c3ccc(OC)cc3)cs2)cc1	-	-	-	-	-	-	-	-
O=C(CN(C(=O)c1csnn1)c1cccc(C(F)(F)F)c1)NC1CCCC1	-	-	-	-	-	.	.	.
COc1ccc(C)cc1N/C(N)=N/c1nc(C)cc(C)n1	-	-	-	-	-	.	.	.
Oc1c(Br)cc(Br)cc1C=Nc1ccc2c(c1)OCCO2	-	-	5.8	-	-	-	-	74%
Cc1cc2cc(CCNC(=O)c3ccc(Br)o3)c(=O)[nH]c2cc1C	-	-	-	-	-	.	.	.
CCCCN(CCCC)c1nc(OC)nc(-n2nnc(C(C)=O)c2C)n1	-	-	-	-	-	.	.	.
CCCNC(=O)CN1C(=O)NC(Cc2c[nH]c3ccccc23)C1=O (configuration not stated)	-	-	-	-	-	.	.	.
COc1cc(/C=C2\SC(=Nc3ccc(N4CCOCC4)cc3)N(C)C2=O)ccc1OC(C)C(=O)O (configuration not stated)	-	-	6.06	-	-	7.5%	-	-
COc1ccc(-c2cc(C(F)(F)F)n3nc(C(=O)NCc4ccco4)cc3n2)cc1OC	-	-	8.2	-	-	10%	-	10%
